Shown are actives, neighbours in structure and some others; about 0.99% of the full set was active somewhere.
AI-2 QS modul – modulators of Vibrio harveyi AI-2 quorum sensing system | Vibrio harveyi JMH597 AI-2 luminescence/OD600 ratio, 9 h; stronger effect = lower value; strain lacks LuxN and CqsS sensors; 0 = neutral-control median | activity change, % at 7.5 µM | 300,000 tested, 0.4% active | AID 2094; in the data active = activity change below about -75%, passing the limit was not always enough;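 also: luminescence divided by OD600 gain over 9 h not by final OD600 alone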
STK33 inh – blocks human STK33 kinase activity; 320,000 tested, 0.073% active; AID 2661; inhibition, % at 10 µM; Q9BYT3; purified STK33, MBP phosphorylation, ADP-Glo luminescence;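 active = inhibition at or above 25%, using the most active replicate where run in duplicate; inactive = inhibition below 25%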
Rce1 inhib – blocks yeast Ras-converting enzyme; AID 2563; yeast membranes, quenched prenylated peptide cleavage fluorescence; 290,000 tested, 0.27% active; Q03530; calls only;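 active = fall in fluorescence gain of 50% or more versus controls, with final raw signal at or below 3038400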;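 also: plate controls were neutral control wells for no effect and wells lacking membranes for full effect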
GSK3B inh – human GSK3beta kinase inhibition; activity score (negative = inhibition), % at 10 µM; 300,000 tested, 0.038% active; AID 2097; P49841; GST-GSK3beta kinase, ADP-Glo luminescence, 60 min; stronger effect = lower value;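 active = more than half of replicate wells score below -50%, meaning over 50% inhibition versus plate controls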;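 also: 0% = median DMSO wells and -100% = median GW8510 positive control wells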
Target sequence (P49841 whole entry, looked up): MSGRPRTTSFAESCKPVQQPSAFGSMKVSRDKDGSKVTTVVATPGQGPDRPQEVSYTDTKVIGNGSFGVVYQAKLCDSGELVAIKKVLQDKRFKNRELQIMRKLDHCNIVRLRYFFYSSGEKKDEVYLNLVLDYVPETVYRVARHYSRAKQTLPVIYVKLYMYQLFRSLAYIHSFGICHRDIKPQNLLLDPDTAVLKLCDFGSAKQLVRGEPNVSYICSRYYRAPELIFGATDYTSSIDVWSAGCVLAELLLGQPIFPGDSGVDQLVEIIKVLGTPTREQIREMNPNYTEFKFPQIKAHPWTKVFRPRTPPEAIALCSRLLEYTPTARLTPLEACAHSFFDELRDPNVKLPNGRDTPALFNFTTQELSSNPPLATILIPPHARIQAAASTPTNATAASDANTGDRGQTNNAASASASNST
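test system = GST-tagged human GSK3beta kinase, cell-free | reagent = 25 µM ATP with peptide substrate | dosing = one dose of 10 µM per compound | schedule = 60 min reaction, RT | detection = luminescent ADP-Glo measurement of ADP formed | control set = DMSO neutral wells and GW8510 at 20 µM as positive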
Dyrk1A ADPGlo – blocks rat Dyrk1A kinase activity | Q63470 | ADP-Glo luminescence, NFATc1 peptide | inhibition, % at 12.5 µM | 310,000 tested, 0.43% active; in the data active = inhibition above about 50%;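 also: plate controls were vehicle with enzyme for no effect and no enzyme for full effect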
GSK3A inh – human GSK-3 alpha kinase inhibition; ADP-Glo luminescence, 60 min; inhibition, % at 10 µM; 320,000 tested, 0.1% active;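 active = more than half of replicates show inhibition above 20%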;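 also: GST-tagged GSK-3 alpha with peptide substrate and 25 µM ATP; 0% = DMSO neutral wells and 100% = GW8510 positive control wells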
ADP-Glo artifact – ADP-Glo luciferase interference, Dyrk1A counter-screen | shares compounds with Dyrk1A ADPGlo | ADP-Glo luciferase artifact assay, no Dyrk1A, luminescence | AC50, µM (doses to about 12 µM), without a hit: at the top dose activity change, negative = inhibition | 1,300 tested, under 10 active | AID 588348;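 active = fitted half-maximal dose AC50 no more than ten times the top valid tested dose, with luminescence dropping as dose rises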
* marks the source's active call; other numbers are inactive results; i = inactive; · = not tested or not shown.

SMILES | AI-2 QS modul | STK33 inh | Rce1 inhib | GSK3B inh | Dyrk1A ADPGlo | GSK3A inh | ADP-Glo artifact
CC1CN1P(=O)(Oc1ccccc1)N1CC1C (stereo not drawn) | · | · | · | · | -8 | · | ·
Cc1cccc(-n2c(O)c(/C=C3/C(c4ccccc4)=Nc4ccccc43)c(=O)[nH]c2=O)c1 | 56 | 1 | i | 1 | 60* | 3 | 10%
COc1ccc2c(C)c(CCC(=O)N3C[C@H]4C[C@@H](C3)c3cccc(=O)n3C4)c(=O)oc2c1 | 5 | 2 | i | 1 | -2 | -3 | ·
Cc1ccccc1-n1c(O)c(/C=C2/C(c3ccccc3)=Nc3ccccc32)c(=O)[nH]c1=O | 3 | 0 | i | -1 | 2 | -7 | ·
OC[C@H]1O[C@@H](n2cnc3cc(Cl)c(Cl)cc32)[C@H](O)[C@@H]1O | · | 5 | · | · | 74* | 3 | 12%
COC12CCC3(CC1C(C)(O)C(C)(C)C)[C@H]1Cc4ccc(O)c5c4[C@@]3(CCN1CC1CC1)C2O5 (stereo partly drawn) | · | · | · | · | -1 | · | ·
FC(F)(F)Oc1ccc(NC2=NCCCS2)cc1 | 15 | -1 | i | 2 | -1 | -1 | ·

Source: PubChem BioAssay (Broad Institute)
